ChEMBL document CHEMBL1140700, “Substituted pyrazoles as hepatoselective HMG-CoA reductase inhibitors: discovery of (3R,5R)-7-[2-(4-fluoro-phenyl)-4-isopropyl-5-(4-methyl-benzylcarbamoyl)-2H-pyrazol-3-yl]-3,5-dihydroxyheptanoic acid (PF-3052334) as a candidate for the treatment of hypercholesterolemia” (J Med Chem, 2008)

Experiments:
L6 = experiment: Inhibition of cholesterol synthesis in rat L6 cells; assay type: functional, cell-based
Hepatocyte [1] = experiment: Ratio of IC50 for cholesterol synthesis in rat myocytes to rat hepatocytes; assay type: functional
Syrian golden hamster [2] = experiment: Inhibition of cholesterol synthesis in Goldern Syrian hamster blood at 10 mg/kg, po after 2 to 4 hrs relative to control; assay type: functional; conditions: Mesocricetus auratus, read-out: Inhibition
Outline: (§1)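 Hamsters on chow with 2.5% cholestyramine from 3 days prior; oral gavage of vehicle or compound (10 mpk), n = 8/group. At 2 h (2–4 h arm) or 4 h (4–6 h arm) postdose, i.p. 80 µCi 14C sodium acetate in 0.9% NaCl; euthanized 2 h later, cardiac blood, plasma saponified and extracted, 14C cholesterol counted; % change vs untreated controls.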

[3] = biological target: T1, 3-hydroxy-3-methylglutaryl-coenzyme A reductase (Rattus norvegicus, UniProt P51639); experiment: Inhibition of HMG-CoA reductase in Sprague-Dawley rat liver microsomes; parameters: species or system Microsome
T1 sequence (P51639 whole entry): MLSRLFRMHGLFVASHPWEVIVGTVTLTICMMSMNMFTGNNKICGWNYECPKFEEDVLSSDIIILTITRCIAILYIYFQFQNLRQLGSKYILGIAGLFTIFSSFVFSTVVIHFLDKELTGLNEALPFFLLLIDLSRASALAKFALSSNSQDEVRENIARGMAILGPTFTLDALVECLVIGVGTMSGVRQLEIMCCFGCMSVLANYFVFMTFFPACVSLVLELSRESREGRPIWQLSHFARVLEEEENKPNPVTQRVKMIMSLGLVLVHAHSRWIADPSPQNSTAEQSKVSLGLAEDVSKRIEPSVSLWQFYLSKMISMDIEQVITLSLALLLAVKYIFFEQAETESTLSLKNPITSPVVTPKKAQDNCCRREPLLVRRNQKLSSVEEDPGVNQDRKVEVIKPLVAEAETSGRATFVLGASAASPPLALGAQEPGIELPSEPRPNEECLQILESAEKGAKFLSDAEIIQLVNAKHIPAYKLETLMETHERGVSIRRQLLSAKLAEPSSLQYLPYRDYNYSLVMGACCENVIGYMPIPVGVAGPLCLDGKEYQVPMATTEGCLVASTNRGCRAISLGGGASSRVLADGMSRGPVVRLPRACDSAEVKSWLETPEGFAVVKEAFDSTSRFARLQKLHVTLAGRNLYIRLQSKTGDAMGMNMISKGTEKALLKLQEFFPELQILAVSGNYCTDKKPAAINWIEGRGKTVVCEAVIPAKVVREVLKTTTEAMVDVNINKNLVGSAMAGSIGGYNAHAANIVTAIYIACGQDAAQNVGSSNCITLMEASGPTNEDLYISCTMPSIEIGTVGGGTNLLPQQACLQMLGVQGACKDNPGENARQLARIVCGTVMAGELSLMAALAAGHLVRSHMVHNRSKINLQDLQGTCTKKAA
Outline: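 Rat liver microsomes (35 µg/mL) in 100 mM NaH2PO4, 10 mM imidazole, 10 mM EDTA, preincubated with compound in DMSO 0.5 h on ice; 14C-HMG-CoA (0.024 µCi) with 15 mM NADPH and 25 mM DTT added, 0.75 h at 37 °C. Stopped with HCl, lactonized to mevalonolactone, anion-exchange resin separation, scintillation counting; IC50 by curve fit.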

Cavia porcellus [4] = experiment: Reduction of LDL level in chow fed Hartley guinea pig serum at 20 mg/kg/day, po for 7 days relative to rosuvastatin; assay type: functional, Hartely; parameters: scale not given: the % may be the effect or the level left
Outline: (§2)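 Male Hartley guinea pigs (300–500 g) on chow diet 5025, acclimated ≥1 week; vehicle or compound suspension by daily oral gavage at 10 or 20 mpk (n = 8/group) for 7 days; sacrificed 2 h after final dose; LDL cholesterol as mean % change from vehicle group.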

Hepatocyte [5] = experiment: Inhibition of cholesterol synthesis in rat hepatocytes; assay type: functional, cell-based
Outline: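 Frozen rat hepatocytes on collagen-coated wells, 10^5 cells/well, grown 24 h in DMEM/10% FBS/10 mM HEPES. Compound preincubation 4 h, then 1 µCi/mL 14C acetic acid for 4 h more.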

Syrian golden hamster [6] = experiment: Inhibition of cholesterol synthesis in Golden Syrian hamster blood at 10 mg/kg, po after 4 to 6 hrs relative to control; assay type: functional; conditions: Mesocricetus auratus, read-out: Inhibition; outline: as §1
Cavia porcellus [7] = experiment: Reduction of LDL level in chow fed Hartley guinea pig serum at 10 mg/kg/day, po for 7 days relative to rosuvastatin; assay type: functional, Hartely; parameters: scale not given: the % may be the effect or the level left; conditions: in the assay text read “20 mg/kg/day” for “10 mg/kg/day”; outline: as §2
Cavia porcellus [8] = experiment: Reduction of LDL level in po dosed Hartley guinea pig plasma after 7 days; assay type: functional; conditions: Hartely, 168 h
[9] = Lipophilicity, log P of the compound; assay type: physicochemical; conditions: octanol/water

SMILES	IC50 (L6) [nM]	Ratio IC50 (Hepatocyte [1])	% change in cholesterol synthesis vs control at 10 mg/kg (Syrian golden hamster [2]) [%]	IC50 [3] [nM]	Activity (Cavia porcellus [4]) [%]	IC50 (Hepatocyte [5]) [nM]	Percent change in cholesterol synthesis vs control at 10 mg/kg (Syrian golden hamster [6]) [%]	Activity (Cavia porcellus [7]) [%]	ED50 (Cavia porcellus [8]) [mg/kg]	LogP [9]
Cc1cccc(CN(C)C(=O)c2nn(-c3ccc(F)cc3)c(CC[C@@H](O)C[C@@H](O)CC(=O)[O-])c2C(C)C)c1.[Na+]	4800	8000	-72	6.1	-15	0.6				
CC(C)c1c(C(=O)N(C)Cc2ccc(F)cc2F)nn(-c2ccc(F)cc2)c1CC[C@@H](O)C[C@@H](O)CC(=O)[O-].[Na+]	4400	2100	-82	7	-32	2.1	-17			
CC(C)c1c(C(=O)N(C)Cc2cccc(F)c2F)nn(-c2ccc(F)cc2)c1CC[C@@H](O)C[C@@H](O)CC(=O)[O-].[Na+]	5700	9500	-81	9	-45	0.6	-22			
CC(C)c1c(C(=O)N(C)[C@@H](C)c2ccccc2)nn(-c2ccc(F)cc2)c1CC[C@@H](O)C[C@@H](O)CC(=O)O	41000					3.5				
CC(C)c1c(C(=O)N2CCCC2c2ccccc2)nn(-c2ccc(F)cc2)c1CC[C@@H](O)C[C@@H](O)CC(=O)O (stereo partly specified)	130			7.3		4				
CC(C)c1c(C(=O)N2CCCC(c3ccccc3)C2)nn(-c2ccc(F)cc2)c1CC[C@@H](O)C[C@@H](O)CC(=O)O (stereo partly specified)	680		-80	1.5		0.4	-15			
CC(C)c1c(C(=O)N2CCC[C@H](c3ccccc3)C2)nn(-c2ccc(F)cc2)c1CC[C@@H](O)C[C@@H](O)CC(=O)O			-78	2		0.3				
COc1ccc(CNC(=O)c2nn(-c3ccc(F)cc3)c(CC[C@@H](O)C[C@@H](O)CC(=O)O)c2C(C)C)cc1	460			2.8		0.4				
COCc1cccc(CNC(=O)c2nn(-c3ccc(F)cc3)c(CC[C@@H](O)C[C@@H](O)CC(=O)[O-])c2C(C)C)c1.[Na+]	1800	2600	-71	7	-42	0.7	-19			
CC(C)c1c(C(=O)NCc2cccc(C#N)c2)nn(-c2ccc(F)cc2)c1CC[C@@H](O)C[C@@H](O)CC(=O)O	2400			2.2		1.4				
CC(C)c1c(CC[C@@H](O)C[C@@H](O)CC(=O)O)nn(-c2ccc(F)cc2)c1C(=O)NCc1ccccc1				520						
Cc1ccc(CN(C)C(=O)c2nn(-c3ccc(F)cc3)c(CC[C@@H](O)C[C@@H](O)CC(=O)O)c2C(C)C)cc1	4000			9.9		1.8				
CC(C)c1c(C(=O)N(C)Cc2ccccc2F)nn(-c2ccc(F)cc2)c1CC[C@@H](O)C[C@@H](O)CC(=O)O	17000		-69	4.8		0.5	-30			
CCN(Cc1ccccc1)C(=O)c1nn(-c2ccc(F)cc2)c(CC[C@@H](O)C[C@@H](O)CC(=O)O)c1C(C)C	4400			3.8		5.5				
CC(C)c1c(C(=O)N(C)Cc2cccc(F)c2)nn(-c2ccc(F)cc2)c1CC[C@@H](O)C[C@@H](O)CC(=O)O	6000		-65	3.9		0.2				
CC(C)c1c(C(=O)N(Cc2ccccc2)C(C)C)nn(-c2ccc(F)cc2)c1CC[C@@H](O)C[C@@H](O)CC(=O)O	9800			9.8		10				
CC(C)c1c(C(=O)N(C)Cc2ccc(F)cc2)nn(-c2ccc(F)cc2)c1CC[C@@H](O)C[C@@H](O)CC(=O)O	6000		-71	6.6		0.5				
CC(C)c1c(C(=O)NCc2ccc(C(=O)N(C)C)cc2)nn(-c2ccc(F)cc2)c1CC[C@@H](O)C[C@@H](O)CC(=O)O	21000			25		23				
CC(C)c1c(C(=O)N2CCCCC2c2ccccc2)nn(-c2ccc(F)cc2)c1CC[C@@H](O)C[C@@H](O)CC(=O)O (stereo partly specified)	330			6.1		1.1				
COc1ccc(CN(C)C(=O)c2nn(-c3ccc(F)cc3)c(CC[C@@H](O)C[C@@H](O)CC(=O)O)c2C(C)C)cc1	5800		-57	12		0.3				
CC(C)c1c(C(=O)N(C)[C@H](C)c2ccccc2)nn(-c2ccc(F)cc2)c1CC[C@@H](O)C[C@@H](O)CC(=O)[O-].[Na+]	1900		-62			0.3	-10	-11		
CC(C)c1c(C(=O)NCc2ccc(F)cc2)nn(-c2ccc(F)cc2)c1CC[C@@H](O)C[C@@H](O)CC(=O)O	490			3.8		0.7				
Cc1ccc(CNC(=O)c2nn(-c3ccc(F)cc3)c(CC[C@@H](O)C[C@@H](O)CC(=O)[O-])c2C(C)C)cc1.[Na+]	730	810	-74	1.9	-41	0.9	-15		3.6	
CC(C)c1c(C(=O)N(C)Cc2ccccc2)nn(-c2ccc(F)cc2)c1CC[C@@H](O)C[C@@H](O)CC(=O)[O-].[Na+]	3100	16000	-61	5.9	-20	0.2	-16			
CC(C)c1c(C(=O)NCc2ccccc2)nn(-c2ccc(F)cc2)c1CC[C@@H](O)C[C@@H](O)CC(=O)O	100			4.7		0.3				
COCc1c(C(C)C)nc(C(C)C)c(/C=C/[C@@H](O)C[C@@H](O)CC(=O)O)c1-c1ccc(F)cc1 [CERIVASTATIN]	3					1.7				
CC[C@H](C)C(=O)O[C@H]1C[C@H](O)C=C2C=C[C@H](C)[C@H](CC[C@@H](O)C[C@@H](O)CC(=O)O)[C@H]21 [PRAVASTATIN]	7600	450		13		17			100	-0.67
CC(C)c1nc(N(C)S(C)(=O)=O)nc(-c2ccc(F)cc2)c1/C=C/[C@@H](O)C[C@@H](O)CC(=O)O [ROSUVASTATIN]	250	830	-76	3.1	-42	0.3	-46		9.3	
